Test results published in ChEMBL document CHEMBL1275561, “In vitro activities of doripenem, a new broad-spectrum carbapenem, against recently collected clinical anaerobic isolates, with emphasis on the Bacteroides fragilis group” (2008).

Legend:
Type in all cases: functional
[1] = system: Finegoldia magna; test: Antimicrobial activity against Finegoldia magna by agar dilution method
Procedure, shortened: (§1)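 Gram-positive anaerobes were tested by CLSI agar dilution on brucella agar enriched with 5% lysed defibrinated sheep blood and 1 μg/ml vitamin K1. Inoculum was log-phase growth at 0.5 McFarland, about 10^5 CFU/spot by replicator. Incubation was anaerobic, 37°C, 48 h. MIC was the lowest concentration with a marked growth change versus the drug-free plate. Eubacterium lentum ATCC 43055 was the control, and tests were repeated if it fell outside the CLSI range.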

[2] = system: Bacteroides fragilis; test: Antimicrobial activity against Bacteroides fragilis by agar dilution method
Procedure, shortened: (§2)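 CLSI agar dilution on enriched brucella agar (5% lysed defibrinated sheep blood, 1 μg/ml vitamin K1), with drug plates made on the test day. Log-phase cells were adjusted to 0.5 McFarland, and about 10^5 CFU/spot was delivered by Steers replicator. Plates were incubated anaerobically at 37°C for 48 h. MIC was the lowest concentration giving a marked growth change versus the control plate. Controls were B. fragilis ATCC 25285 and B. thetaiotaomicron ATCC 29741.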

[3] = system: Clostridium subterminale; test: Antimicrobial activity against Clostridium subterminale by agar dilution method
[4] = system: Peptoniphilus asaccharolyticus; test: Antimicrobial activity against Peptoniphilus asaccharolyticus by agar dilution method; procedure, shortened: as §1
[5] = system: [Clostridium] innocuum; test: Antimicrobial activity against Clostridium innocuum by agar dilution method
[6] = system: Bacteroides eggerthii; test: Antimicrobial activity against Bacteroides eggerthii by agar dilution method; procedure, shortened: as §2
[7] = system: Bacteroides uniformis; test: Antimicrobial activity against Bacteroides uniformis by agar dilution method; procedure, shortened: as §2
[8] = system: Anaerococcus prevotii; test: Antimicrobial activity against Anaerococcus prevotii by agar dilution method; procedure, shortened: as §1
[9] = system: Parabacteroides distasonis; test: Antimicrobial activity against Bacteroides distasonis assessed as resistant isolates by agar dilution method
Procedure, shortened: (§3)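 CLSI agar dilution on enriched brucella agar (5% lysed defibrinated sheep blood, 1 μg/ml vitamin K1), plates made on test day. Log-phase inocula adjusted to 0.5 McFarland; about 10^5 CFU/spot by Steers replicator. Incubated anaerobically at 37°C for 48 h. MIC was the lowest concentration giving a marked change in growth versus the drug-free control plate. Resistance rates used CLSI anaerobe breakpoints. Controls were B. fragilis ATCC 25285 and B. thetaiotaomicron ATCC 29741.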

[10] = system: Bacteroides uniformis; test: Antimicrobial activity against Bacteroides uniformis assessed as resistant isolates by agar dilution method; procedure, shortened: as §3
[11] = system: Parabacteroides merdae; test: Antimicrobial activity against Bacteroides merdae assessed as resistant isolates by agar dilution method; procedure, shortened: as §3
[12] = system: [Clostridium] innocuum; test: Antimicrobial activity against Clostridium innocuum assessed as resistant isolates by agar dilution method; conditions: pooled result: one value given for 4 cell lines, strains, targets or settings
[13] = system: Parabacteroides merdae; test: Antimicrobial activity against Bacteroides merdae by agar dilution method; procedure, shortened: as §2
[14] = system: Bacteroides thetaiotaomicron; test: Antimicrobial activity against Bacteroides thetaiotaomicron assessed as resistant isolates by agar dilution method; procedure, shortened: as §3
[15] = system: Bacteroides nordii; test: Antimicrobial activity against Bacteroides nordii assessed as resistant isolates by agar dilution method; procedure, shortened: as §3
[16] = system: Bacteroides eggerthii; test: Antimicrobial activity against Bacteroides eggerthii assessed as resistant isolates by agar dilution method; procedure, shortened: as §3
[17] = system: Bacteroides nordii; test: Antimicrobial activity against Bacteroides nordii by agar dilution method; procedure, shortened: as §2
[18] = system: Clostridium paraputrificum; test: Antimicrobial activity against Clostridium paraputrificum by agar dilution method
[19] = system: Finegoldia magna; test: Antimicrobial activity against Finegoldia magna assessed as resistant isolates by agar dilution method
Procedure, shortened: (§4)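 Agar dilution following CLSI on brucella agar with 5% lysed defibrinated sheep blood and 1 μg/ml vitamin K1, plates made on test day. Log-phase cells at 0.5 McFarland, about 10^5 CFU/spot by Steers replicator, 48 h anaerobic at 37°C. MIC read as the lowest concentration causing a marked growth change versus control. Resistance counted by CLSI anaerobe breakpoints. Eubacterium lentum ATCC 43055 served as control.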

[20] = system: Bacteroides caccae; test: Antimicrobial activity against Bacteroides caccae assessed as resistant isolates by agar dilution method; procedure, shortened: as §3
[21] = system: Propionibacterium; test: Antimicrobial activity against Propionibacterium sp. assessed as resistant isolates by agar dilution method; procedure, shortened: as §4
[22] = system: Clostridioides difficile; test: Antimicrobial activity against Clostridium difficile by agar dilution method
[23] = system: Cutibacterium acnes; test: Antimicrobial activity against Propionibacterium acnes by agar dilution method
Procedure, shortened: (§5)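 Log-phase isolates were adjusted to 0.5 McFarland, and about 10^5 CFU/spot was delivered by Steers replicator. Plates were incubated anaerobically at 37°C for 48 h. MIC was the lowest concentration giving a marked growth change versus the control plate. Eubacterium lentum ATCC 43055 was the QC strain, with repeats when out of range.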

[24] = system: Bacteroides ovatus; test: Antimicrobial activity against Bacteroides ovatus assessed as resistant isolates by agar dilution method; procedure, shortened: as §3
[25] = system: Cutibacterium acnes; test: Antimicrobial activity against Propionibacterium acnes assessed as resistant isolates by agar dilution method; procedure, shortened: as §4
[26] = system: Phocaeicola vulgatus; test: Antimicrobial activity against Bacteroides vulgatus by agar dilution method; procedure, shortened: as §2
[27] = system: Bacteroides thetaiotaomicron; test: Antimicrobial activity against Bacteroides thetaiotaomicron by agar dilution method; procedure, shortened: as §2
[28] = system: Clostridium perfringens; test: Antimicrobial activity against Clostridium perfringens by agar dilution method
[29] = system: Peptostreptococcus sp.; test: Antimicrobial activity against Peptostreptococcus sp. by agar dilution method; procedure, shortened: as §5
[30] = system: Clostridium tertium; test: Antimicrobial activity against Clostridium tertium by agar dilution method
[31] = system: Peptoniphilus asaccharolyticus; test: Antimicrobial activity against Peptoniphilus asaccharolyticus assessed as resistant isolates by agar dilution method; conditions: pooled result: one value given for 4 cell lines, strains, targets or settings; procedure, shortened: as §4
[32] = system: Phocaeicola vulgatus; test: Antimicrobial activity against Bacteroides vulgatus assessed as resistant isolates by agar dilution method; procedure, shortened: as §3
[33] = system: Bacteroides fragilis; test: Antimicrobial activity against Bacteroides fragilis assessed as resistant isolates by agar dilution method; procedure, shortened: as §3
[34] = system: Parvimonas micra; test: Antimicrobial activity against Micromonas micros by agar dilution method; procedure, shortened: as §1
[35] = system: Bacteroides caccae; test: Antimicrobial activity against Bacteroides caccae by agar dilution method; procedure, shortened: as §2
[36] = system: Bacteroides ovatus; test: Antimicrobial activity against Bacteroides ovatus by agar dilution method; procedure, shortened: as §2
[37] = system: Propionibacterium; test: Antimicrobial activity against Propionibacterium sp. by agar dilution method; procedure, shortened: as §5
[38] = system: Parabacteroides distasonis; test: Antimicrobial activity against Bacteroides distasonis by agar dilution method; procedure, shortened: as §2

CCC[C@@H]1C[C@@H](C(=O)N[C@@H]([C@H]2O[C@H](SC)[C@H](O)[C@@H](O)[C@H]2O)[C@H](C)Cl)N(C)C1 [CLINDAMYCIN]
29.3%: Activity [33]
2 µg/mL: MIC50 [3] | MIC50 [5] | MIC50 [7] | MIC50 [18] | MIC50 [27] | MIC90 [28] | MIC50 [30] | MIC50 [36] | MIC90 [37]
12.2%: Activity [31]
0.5 µg/mL: MIC50 [1] | MIC [2] | MIC50 [2] | MIC90 [23] | MIC [26] | MIC50 [26]
128 µg/mL: MIC90 [2] | MIC90 [7] | MIC90 [26] | MIC90 [27] | MIC90 [35] | MIC90 [36] | MIC90 [38]
7.7%: Activity [21]
42.9%: Activity [24]
8 µg/mL: MIC90 [6] | MIC90 [13] | MIC90 [17]
32.3%: Activity [32]
20%: Activity [11] | Activity [15] | Activity [16] | Activity [19]
1 µg/mL: MIC50 [6] | MIC50 [13] | MIC50 [17] | MIC [22] | MIC50 [35] | MIC50 [38]
0.25 µg/mL: MIC50 [4] | MIC50 [8] | MIC [23] | MIC50 [23] | MIC50 [28] | MIC50 [29] | MIC50 [34] | MIC [37] | MIC50 [37]
22.2%: Activity [12]
13.3%: Activity [9]
32 µg/mL: MIC90 [1] | MIC90 [3] | MIC90 [4] | MIC90 [5] | MIC90 [8] | MIC90 [18] | MIC90 [29] | MIC90 [30] | MIC90 [34]
5.6%: Activity [25]
3.8%: Activity [10]
34.6%: Activity [14]
31.3%: Activity [20]
